Results: ChEMBL document CHEMBL3352450, “Indazole-type alkaloids from Nigella sativa seeds exhibit antihyperglycemic effects via AMPK activation in vitro” (J Nat Prod, 2014)

Tests used:
[1] = tested on: HepG2; test: Increase in glucose consumption in human HepG2 cells grown under low-glucose medium assessed as reduction in glucose levels at 1 mM incubated for 7 hrs by glucose assay; type: functional; design: scale not given: the % may be the effect or the level left
How it was run: (§1)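 HepG2 cells (kept in high-glucose DMEM with 10% FBS) were seeded at 4.0 × 10^4 cells/well for 8 h. They were then held overnight in low-glucose ([…]) medium with 2 mM glutamine and 1% FBS. Treatment lasted 7 h in that medium, with DMSO stocks and 0.1% DMSO as solvent control. Medium glucose was read by colorimetric kit at 490 nm, with 3 replicates, as mean ± SD.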

[2] = tested on: HepG2; test: Toxicity against human HepG2 cells at 100 uM; type: cell-based; conditions: hepg2, 100 µM
[3] = tested on: HepG2; test: Increase in glucose consumption in human HepG2 cells grown under low-glucose medium assessed as reduction in glucose levels at 25 uM incubated for 7 hrs by glucose assay; type: functional; design: scale not given: the % may be the effect or the level left; how it was run: as §1
[4] = biological target: AMP-activated protein kinase, AMPK (Homo sapiens) (UniProt P54646+O43741+P54619+Q9UGJ0+Q9Y478+Q13131+Q9UGI9); test: Increase in AMPK phosphorylation in human HepG2 cells at 25 to 100 uM incubated for 24 hrs by Western blotting method; type: cell-based
How it was run: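 HepG2 cells were grown in 6-well plates for 8 h, then held overnight in low-glucose medium and treated for 24 h. Lysis was in RIPA buffer with BCA protein assay. 20 μg/lane was run on 8% SDS-PAGE and blotted to PVDF, blocked in 5% milk, and probed overnight for p-AMPK (Thr172), AMPK and β-actin. HRP secondary was applied for 1 h, with ECL detection on film.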

CN(C)C(=N)NC(=N)N [METFORMIN]
Activity [1]: 24%

COc1cc(C)cc2c1c(-c1ccc(O)cc1)[n+]1n2CCCC1
Activity [2]: Non-toxic | Activity [3]: 8%

Cc1cc(O)c2c(-c3ccc(O)cc3)[n+]3n(c2c1)CCCC3
Activity [2]: Non-toxic | Activity [3]: 8%

COc1cc(C)cc2c1c[n+]1n2CCCC1
Activity [2]: Non-toxic | Activity [3]: 8% | Activity [4]: Dose-dependent effect

COc1cc(C)cc2c1c(-c1ccc(O[C@@H]3O[C@H](CO)[C@@H](O)[C@H](O)[C@H]3O)cc1)[n+]1n2CCCC1
Activity [2]: Non-toxic | Activity [3]: 29% | Activity [4]: Dose-dependent effect

Cc1cc(O)c2c[n+]3n(c2c1)CCCC3
Activity [2]: Non-toxic | Activity [3]: 8%

C[C@@]1(O)CC(=O)c2c(n3[n+](c2-c2ccc(O)cc2)CCCC3)C1
Activity [2]: Non-toxic | Activity [3]: 8%
